Measurements published in ChEMBL document CHEMBL2331224 (J Med Chem, 2013).
The source made the active and inactive calls. The rule behind the calls is not given here.

What was measured:
Mus musculus [1] = assay: Toxicity against KKAy mouse assessed as blood urea nitrogen level at 10 mg/kg/day, po for 14 days (reference value: 21.9 +/- 1.1 mg/dL); format: organism-based; design: route oral; conditions: in vivo, 336 h
[2] = target: T1, Retinoic acid receptor RXR-alpha (Homo sapiens) (UniProt P19793); assay: Transactivation of RXRalpha (unknown origin) expressed in COS1 cells at 1 uM after 18 hrs by luciferase reporter gene assay relative to bexarotene; format: cell-based; conditions: COS-1
T1 sequence (whole entry): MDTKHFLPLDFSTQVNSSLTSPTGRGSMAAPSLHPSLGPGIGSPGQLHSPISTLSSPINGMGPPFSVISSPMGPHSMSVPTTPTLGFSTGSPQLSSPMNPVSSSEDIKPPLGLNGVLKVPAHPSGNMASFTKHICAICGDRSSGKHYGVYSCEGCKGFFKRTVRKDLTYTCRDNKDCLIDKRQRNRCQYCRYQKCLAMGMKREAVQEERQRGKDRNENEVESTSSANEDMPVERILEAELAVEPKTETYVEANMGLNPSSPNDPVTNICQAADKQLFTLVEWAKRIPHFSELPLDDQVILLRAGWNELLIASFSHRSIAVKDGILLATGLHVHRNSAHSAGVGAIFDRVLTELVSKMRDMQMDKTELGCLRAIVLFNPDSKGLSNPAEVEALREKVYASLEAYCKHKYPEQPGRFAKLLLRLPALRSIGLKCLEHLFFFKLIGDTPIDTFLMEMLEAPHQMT
Procedure, shortened: (§1)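 COS-1 cells in DMEM with 10% FBS at 37 °C, 5% CO2, transfected with RXRα, an RXR-response-element luciferase reporter and a SEAP background vector. Cells were seeded at about 2.0 × 10⁴ per well with compound (DMSO below 1%) for 18 h. Luciferase was normalized to SEAP and expressed relative to 1 μM reference RXR full agonist as 100%. EC50 came from full dose-response curves. Triplicates, at least three experiments.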

[3] = target: T1, Retinoic acid receptor RXR-alpha (Homo sapiens); assay: Partial agonist activity at human RXRalpha by luciferase reporter gene assay
Procedure, shortened: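 COS-1 cells transfected with RXRα, luciferase reporter under RXR response element, and SEAP control; cells seeded ~2.0 × 10⁴/well with compound (DMSO below 1%), 18 h at 37 °C, 5% CO₂. Luciferase normalized to SEAP, expressed relative to 1 μM LGD1069 as 100%; EC₅₀ from full dose-response curves; triplicate, three experiments.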

[4] = target: T1, Retinoic acid receptor RXR-alpha (Homo sapiens); assay: Transactivation of RXRalpha (unknown origin) expressed in COS1 cells at 0.1 uM after 18 hrs by luciferase reporter gene assay relative to bexarotene; format: cell-based; conditions: COS-1; procedure, shortened: as §1
Mus musculus [5] = assay: Toxicity against KKAy mouse assessed as plasma ALP level at 10 mg/kg/day, po for 14 days (reference value: 358.2 +/- 43.1 IU); format: organism-based; design: route oral; conditions: in vivo, 336 h
Mus musculus [6] = assay: Antidiabetic activity in KKAy mouse at 10 mg/kg/day, po for 14 days measured on day 15 by oral glucose tolerance test relative to control; format: functional, organism-based
Procedure, shortened: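 On day 15, KK-A^y mice dosed orally at 10 mg/kg/day for 14 days were fasted 17 h and given oral glucose at 1 g/kg. Blood glucose was read by glucose oxidase at 0, 15, 30, 45, 60, 90 and 120 min. n = 4−5.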

Mus musculus [7] = assay: Toxicity in ICR mouse assessed as development of hepatomegaly at 30 mg/kg/day, po for 7 days; format: organism-based; design: route oral; conditions: in vivo, 168 h
Procedure, shortened: (§2)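 Male ICR mice, 6−7 weeks old, four per cage, grouped by body weight. Oral 30 mg/kg or vehicle (1% ethanol/0.5% CMC in water, 10 mL/kg) once daily for 7 days, body weight recorded daily. After overnight fasting, mice were weighed under ether, and liver was removed and weighed. Serum was analysed on a dry-chemistry analyser for TG, TCHO, ALP, CRE, BUN and other markers. n = 7−23, ANOVA.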

Mus musculus [8] = assay: Toxicity against KKAy mouse assessed as creatinine level at 10 mg/kg/day, po for 14 days (reference value: 0.2 mg/dl); format: organism-based; design: route oral; conditions: in vivo, 336 h
Mus musculus [9] = assay: Toxicity in ICR mouse assessed as change in renal function parameters at 30 mg/kg/day, po for 7 days; format: organism-based; design: route oral; conditions: in vivo, 168 h; procedure, shortened: as §2
Mus musculus [10] = assay: Toxicity against KKAy mouse assessed as plasma ALT level at 10 mg/kg/day, po for 14 days (reference value: 17.6 +/- 0.9 IU); format: organism-based; design: route oral; conditions: in vivo, 336 h
Mus musculus [11] = assay: Hepatotoxicity in ICR mouse assessed as increase in ALP level at 30 mg/kg, po for 7 days; format: toxicity, organism-based; design: dose 30 mg/kg, route oral; conditions: in vivo, 168 h; procedure, shortened: as §2
Mus musculus [12] = assay: Toxicity in ICR mouse assessed as increase in blood total cholesterol level at 30 mg/kg/day, po for 7 days; format: organism-based; design: route oral; conditions: in vivo, 168 h; procedure, shortened: as §2
[13] = target: T2, Retinoic acid receptor RXR-beta (Homo sapiens) (UniProt P28702); assay: Partial agonist activity at RXRbeta (unknown origin) by luciferase reporter gene assay relative to LGD1069
T2 sequence (whole entry): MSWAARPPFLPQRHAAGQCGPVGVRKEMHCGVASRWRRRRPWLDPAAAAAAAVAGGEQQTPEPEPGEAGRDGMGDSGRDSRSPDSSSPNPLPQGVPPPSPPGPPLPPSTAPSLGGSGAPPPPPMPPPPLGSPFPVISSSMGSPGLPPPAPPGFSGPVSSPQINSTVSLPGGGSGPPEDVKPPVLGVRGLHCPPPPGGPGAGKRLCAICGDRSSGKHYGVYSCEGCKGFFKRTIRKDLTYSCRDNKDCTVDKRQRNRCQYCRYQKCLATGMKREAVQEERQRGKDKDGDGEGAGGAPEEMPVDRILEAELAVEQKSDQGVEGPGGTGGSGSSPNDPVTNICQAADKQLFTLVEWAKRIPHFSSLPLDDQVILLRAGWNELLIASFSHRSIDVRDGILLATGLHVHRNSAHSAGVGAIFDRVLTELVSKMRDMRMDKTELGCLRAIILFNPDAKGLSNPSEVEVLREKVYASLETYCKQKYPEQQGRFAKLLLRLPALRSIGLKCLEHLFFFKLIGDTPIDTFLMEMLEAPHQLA

[14] = target: T3, Retinoic acid receptor gamma (Homo sapiens) (UniProt P13631); assay: Transactivation of RARgamma (unknown origin) by luciferase reporter gene assay relative to All-trans retinoic acid
T3 sequence (whole entry): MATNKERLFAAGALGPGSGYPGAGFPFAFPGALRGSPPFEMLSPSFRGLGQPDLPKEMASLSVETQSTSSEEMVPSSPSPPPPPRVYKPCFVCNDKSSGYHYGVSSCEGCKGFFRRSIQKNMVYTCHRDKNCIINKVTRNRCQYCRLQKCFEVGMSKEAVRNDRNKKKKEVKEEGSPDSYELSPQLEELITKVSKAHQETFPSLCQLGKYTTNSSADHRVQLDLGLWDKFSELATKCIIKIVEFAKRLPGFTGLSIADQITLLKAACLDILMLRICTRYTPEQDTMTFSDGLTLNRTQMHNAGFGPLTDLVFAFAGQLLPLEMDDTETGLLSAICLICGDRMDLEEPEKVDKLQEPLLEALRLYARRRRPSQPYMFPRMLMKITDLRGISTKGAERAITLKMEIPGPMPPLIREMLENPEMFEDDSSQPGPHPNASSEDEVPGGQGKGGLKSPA

With Cc1cc2c(cc1-n1c(C(F)(F)F)nc3cc(C(=O)O)ccc31)C(C)(C)CCC2(C)C the Activity (Mus musculus [1]) was 22.5 mg/dL, the Efficacy [2] was 65% and the Activity [3] was “Active”. For the same compound, the Efficacy [4] was 21%, the Activity (Mus musculus [5]) was 554 IU and the Activity (Mus musculus [6]) was “inactive”. For the same compound, the Activity (Mus musculus [7]) was “Toxic”, the Activity (Mus musculus [8]) was 0.2 mg/dL and the Activity (Mus musculus [9]) was “Non-toxic”. For the same compound, the Activity (Mus musculus [10]) was 17.3 IU, the Activity (Mus musculus [11]) was “Toxic” and the Activity (Mus musculus [12]) was “Non-toxic”. For the same compound, the Activity [13] was “Active” and the Activity [14] was “Active”.
